Source: ChEMBL document CHEMBL1124953, “Orally effective acid prodrugs of the beta-lactamase inhibitor sulbactam” (J Med Chem, 1990)

What was measured:
[1] = Maximum Concentration of the compound.; format: ADME, organism-based; settings: in vivo
How it was run: (§1)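 Male outbred CD rats (70-90 g), five per prodrug, given 10 mg/kg orally in CMC diluent. Orbital plexus blood into heparinized tubes, plasma sampled over 4 h. Plasma sulbactam quantified by synergistic agar-well bioassay: Pasteurella hemolytica (ATCC 43823) in Mueller-Hinton agar with ampicillin and triphenyltetrazolium chloride, 18 h at 37 °C. Standard curve 10-0.1 μg/mL in rat plasma, zone-size regression. AUC and Cmax from concentration-time plot.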

[2] = Area under curve (AUC) was determined; format: ADME; design: concentration or dose not given beside the values; how it was run: as §1

| SMILES | Cmax [1] [ng/mL] | AUC [2] [µg·h/mL] |
| --- | --- | --- |
| CC1(C)[C@H](C(=O)OCOC(=O)CCCC(=O)O)N2C(=O)C[C@H]2S1(=O)=O | 8200 | 10 |
| CC1(C)[C@H](C(=O)OCOC(=O)CCCCC(=O)OCc2ccccc2)N2C(=O)C[C@H]2S1(=O)=O | 1600 | 2.3 |
| CC1(C)[C@H](C(=O)OCOC(=O)CC(=O)O)N2C(=O)C[C@H]2S1(=O)=O | 2000 | 3.5 |
| CC1(C)[C@H](C(=O)OCOC(=O)CCCCC(=O)O)N2C(=O)C[C@H]2S1(=O)=O | 5200 | 7.5 |
| CC(C)(C(=O)O)C(=O)OCOC(=O)[C@@H]1N2C(=O)C[C@H]2S(=O)(=O)C1(C)C | 3900 | 6.2 |
| CC(C)(C)C(=O)OCOC(=O)[C@@H]1N2C(=O)C[C@H]2S(=O)(=O)C1(C)C [SULBACTAM PIVOXIL] | 6200 | 8.5 |
| CC1(C)[C@H](C(=O)O)N2C(=O)C[C@H]2S1(=O)=O [SULBACTAM] | 700 | 1.4 |
